Measurements: article PMC10938339 (ACS Omega, 2024)
Where two headings read alike, the source gives them in different places.

Experiments:
PPT1 [1] = biological target: T1, PPT1 (Homo sapiens, UniProt P50897); experiment: biochemical; details: for IC50: IC50 (95 % CI)
T1 sequence (P50897 28-306): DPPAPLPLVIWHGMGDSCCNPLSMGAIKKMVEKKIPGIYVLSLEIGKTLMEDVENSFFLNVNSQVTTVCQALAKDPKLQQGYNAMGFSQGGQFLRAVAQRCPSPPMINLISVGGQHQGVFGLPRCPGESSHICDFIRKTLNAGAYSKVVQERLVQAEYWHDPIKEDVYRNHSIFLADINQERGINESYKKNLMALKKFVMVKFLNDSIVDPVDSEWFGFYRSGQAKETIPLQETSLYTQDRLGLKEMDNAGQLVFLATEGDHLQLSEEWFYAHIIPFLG

PPT1 [2] = details: cited from earlier work
[3] = test system: neuroblastoma SH-SY5Y cell line; assay type: cell-based, human; details: 48 h treatment, alamarBlue 18 h; NA = not active
[4] = cited from earlier work
[5] = biological target: T2, PPT1 in HepG2 cell extracts (Homo sapiens, UniProt P50897); experiment: PPT1 inhibition in HepG2 cell extracts; assay type: biochemical; details: cell extracts treated 1 h
T2 sequence (P50897 28-306): T1 sequence (P50897 28-306)
How it was run: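 HepG2 lysates, prepared as for cells (MPER, protease inhibitor, 0.5% Triton X-100, 14,000 rpm spin), were treated directly with compound for 1 h. PPT1 activity was then read with the MU-6S-Palm-βGlc/β-glucosidase assay, measuring 4-methylumbelliferone fluorescence. Biological duplicates with technical triplicates; percent activity expressed relative to DMSO control.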

PPT1 in HepG2 cells = biological target: T3, PPT1 in HepG2 cells (Homo sapiens, UniProt P50897); experiment: PPT1 inhibition in HepG2 cells; assay type: cell-based; details: intact cells treated 5 h, activity relative to DMSO control
T3 sequence (P50897 28-306): T1 sequence (P50897 28-306)
How it was run: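 HepG2 cells in DMEM + 10% FBS (37 °C, 5% CO2) were seeded overnight, then exposed to compound in medium for 5 h. They were lysed in MPER with protease inhibitor and 0.5% Triton X-100, spun at 14,000 rpm for 15 min, and protein-normalised. Lysates were assayed with MU-6S-Palm-βGlc plus β-glucosidase (4-MU fluorescence, Ex 365/Em 448, 4-MU standard curve). Biological duplicates, technical triplicates; activity relative to DMSO.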

[6] = cited from earlier work; remark: listed apart in the source

Row | Molecule | IC50 (PPT1 [1]) | also measured
1 | CCN(CC)Cc1cc(Nc2ccnc3cc(Cl)ccc23)ccc1O [Amodiaquine] | 344 µM | 
2 | CCN(CC)CCCC(C)Nc1ccnc2cc(Cl)ccc12 (centres unmarked) [Chloroquine] | 47.2 µM | 
3 | CC(C)(C)NC1CCN(c2cc(NCc3ccc(Cl)cc3)nc3ccccc23)CC1 [GNS561] |  | PPT1 inhibition (PPT1 [2]; 1 μM after 3 h): 25%; PPT1 inhibition (PPT1 [2]; 1 μM after 72 h): 50%
4 | CCN(CC)CCNc1ccc(CO)c2sc3ccccc3c(=O)c12 [Hycanthone] | 111 µM | 
5 | CCN(CCO)CCCC(C)Nc1ccnc2cc(Cl)ccc12 (centres unmarked) [Hydroxychloroquine] | 109 µM | SH-SY5Y IC50 [3]: did not reach a 50% decrease in cell viability at the highest concentration tested
6 | OC(c1cc(C(F)(F)F)nc2c(C(F)(F)F)cccc12)C1CCCCN1 (centres unmarked) [Mefloquine] |  | inhibition at 125 µM (PPT1 [1]; compound 125 μM): ≤ 50%
7 | Cc1ncc([N+](=O)[O-])n1CCO [Metronidazole] | > 100 µM | 
8 | CCOC(=O)[N-]c1cn(N2CCOCC2)n[o+]1 [Molsidomine] | > 100 µM | 
9 | CCCCCCCCCCC[C@@H](C[C@@H]1OC(=O)[C@H]1CCCCCC)OC(=O)[C@H](CC(C)C)NC=O [Orlistat] | 0.179 µM | oral absorption [4]: poorly orally absorbed; PPT1 inhibition in HepG2 cell extracts (in words) [5]: inhibited PPT1 in cell extracts; PPT1 inhibition in HepG2 cells (in words) (PPT1 in HepG2 cells): poor PPT1 inhibition; % Inhibition (PPT1 [1]; Spectrum Collection library screen, substrate 20 μM): 90.7%
10 | Cc1ncc([N+](=O)[O-])n1CC(O)CCl (centres unmarked) [Ornidazole] | > 100 µM | 
11 | CCCCCCCCCC[C@@H]1C(=O)O[C@H]1CCc1ccc(OC)c(OC)c1 [Palmostatin B] | 0.0118 µM | PPT1 inhibition in HepG2 cell extracts (in words) [5]: inhibited PPT1 in cell extracts; PPT1 inhibition in HepG2 cells (in words) (PPT1 in HepG2 cells): poor PPT1 inhibition
12 | CC(CN1c2ccccc2Sc2ccccc21)N(C)C (centres unmarked) [Promethazine] | > 100 µM | 
13 | CCN(CC)CCCC(C)Nc1c2ccc(Cl)cc2nc2ccc(OC)cc12 (centres unmarked) [Quinacrine] | ~169 µM | 
14 | CO[C@H]1/C=C/O[C@@]2(C)Oc3c(C)c(O)c4c(O)c(c(/C=N/N5CCN(C6CCCC6)CC5)c(O)c4c3C2=O)NC(=O)/C(C)=C\C=C\[C@H](C)[C@H](O)[C@@H](C)[C@@H](O)[C@@H](C)[C@H](OC(C)=O)[C@@H]1C [Rifapentine] | 63.3 µM | 
15 | C[C@@H]1O[C@@H](OC[C@H]2O[C@@H](Oc3c(-c4ccc(O)c(O)c4)oc4cc(O)cc(O)c4c3=O)[C@H](O)[C@@H](O)[C@@H]2O)[C@H](O)[C@H](O)[C@H]1O [Rutin trihydrate] | ~156 µM | 
16 | Cn1nnc2c(C(N)=O)ncn2c1=O [Temozolomide] | 236 µM | 
17 | CN(C)[C@@H]1C(O)=C(C(N)=O)C(=O)[C@@]2(O)C(O)=C3C(=O)c4c(O)cccc4[C@@](C)(O)[C@H]3C[C@@H]12 [Tetracycline] | > 100 µM | 
18 | Cc1ccc(C(=O)c2cc(O)c(O)c([N+](=O)[O-])c2)cc1 [Tolcapone] | 179 µM | blood–brain barrier penetration [6]: can penetrate the blood–brain barrier
19 | COc1cc(C=O)ccc1O [Vanillin] | 647 µM | 
20 | TVB-3166 |  | PPT1 inhibition (in words) (PPT1 [1]; FASN inhibitors tested against PPT1): did not inhibit PPT1
